Reference: ChEMBL document CHEMBL1145867, “Muraymycins, novel peptidoglycan biosynthesis inhibitors: synthesis and SAR of their analogues” (2003)
Values after ≈ are worked out from the molar mass of the structure shown. Active and inactive are the calls of the source. No cut-off for these calls is given here.

Experiments:
[1] = tested on: Staphylococcus sp.; test: In vitro antimicrobial activity against Staphylococci; assay type: functional, staphyl ococcus species
Procedure, shortened: (§1)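 Broth microdilution per NCCLS guidance. Serial dilutions of each agent in microtiter plates are inoculated with each organism to 10⁵ CFU/mL and incubated 18–22 h at 35 C in ambient air. MIC is the lowest concentration giving complete growth inhibition, judged by the unaided eye.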

[2] = tested on: Bacteria; test: In vitro antimicrobial activity against gram-negative organisms (10); assay type: functional; procedure, shortened: as §1
[3] = tested on: Enterococcus sp.; test: In vitro antimicrobial activity against Enterococci; assay type: functional; procedure, shortened: as §1
[4] = The inhibitory activity of compound against MraY or MurG at 6.25 ug/mL; No Inhibition
[5] = The inhibitory activity of compound against MraY or MurG at 50 ug/mL; Inhibit
[6] = The inhibitory activity of compound against MraY or MurG at 25 ug/mL; No Inhibition
[7] = The inhibitory activity of compound against MraY or MurG at 100 ug/mL; Inhibit
[8] = The inhibitory activity of compound against MraY or MurG at 12.5 ug/mL; No Inhibition
[9] = The inhibitory activity of compound against MraY or MurG at 100 ug/mL; No Inhibition
[10] = The inhibitory activity of compound against MraY or MurG at 50 ug/mL; No Inhibition

Row | SMILES | MIC [1] [µg/mL] | MIC [2] [µg/mL] | MIC [3] [µg/mL] | Inhibitory activity [4] | Inhibitory activity [5] | Inhibitory activity [6] | Inhibitory activity [7] | Inhibitory activity [8] | Inhibitory activity [9] | Inhibitory activity [10]
1 | COc1ccc(Cn2c(=O)ccn([C@@H]3OC([C@H](O)[C@H](NCCCNC(=O)[C@@H](CCc4ccccc4)NC(=O)OCc4ccccc4)C(=O)OC(C)(C)C)[C@@H](O[Si](C)(C)C(C)(C)C)[C@H]3O[Si](C)(C)C(C)(C)C)c2=O)cc1 (stereo not given in full) | 128 (≈ 119 µM) | > 128 | 128 (≈ 119 µM) |  |  |  |  |  |  | 
2 | COc1ccc(Cn2c(=O)ccn([C@@H]3OC([C@H](O)[C@H](NCCCNC(=O)[C@H](NC(=O)OCc4ccccc4)C(O)C(C)C)C(=O)OC(C)(C)C)[C@@H](O[Si](C)(C)C(C)(C)C)[C@H]3O[Si](C)(C)C(C)(C)C)c2=O)cc1 (stereo not given in full) | > 128 | > 128 | 128 (≈ 123 µM) |  |  |  |  |  |  | 
3 | COc1ccc(Cn2c(=O)ccn([C@@H]3OC([C@H](O)[C@H](NCCCNC(=O)[C@@H](CCC(=O)OC(C)(C)C)NC(=O)OCc4ccccc4)C(=O)OC(C)(C)C)[C@@H](O[Si](C)(C)C(C)(C)C)[C@H]3O[Si](C)(C)C(C)(C)C)c2=O)cc1 (stereo not given in full) | 128 (≈ 117 µM) | > 128 | > 128 |  |  |  |  |  |  | 
4 | CC(C)C(O)[C@@H](NC(=O)OCc1ccccc1)C(=O)NCCCN[C@H](C(=O)OC(C)(C)C)[C@@H](O)C1O[C@@H](n2ccc(=O)[nH]c2=O)[C@H](O[Si](C)(C)C(C)(C)C)[C@@H]1O[Si](C)(C)C(C)(C)C (stereo not given in full) | > 128 | > 128 | 64 (≈ 69.4 µM) |  |  |  |  |  |  | 
5 | COc1ccc(Cn2c(=O)ccn([C@@H]3OC([C@H](O)[C@H](NCCCNC(=O)[C@@H](CC(C)C)NC(=O)[C@H](CCC/N=C(\N)N[N+](=O)[O-])NC(=O)N[C@H](C(=O)OCc4ccccc4)C(C)C)C(=O)O)[C@@H](O)[C@H]3O)c2=O)cc1 (stereo not given in full) | > 128 | > 128 | > 128 |  |  |  |  |  |  | 
6 | COc1ccc(Cn2c(=O)ccn([C@@H]3OC([C@H](O)[C@H](NCCCNC(=O)[C@@H](CC(=O)OCc4ccccc4)NC(=O)OCc4ccccc4)C(=O)OC(C)(C)C)[C@@H](O[Si](C)(C)C(C)(C)C)[C@H]3O[Si](C)(C)C(C)(C)C)c2=O)cc1 (stereo not given in full) | > 128 | > 128 | 4 (≈ 3.58 µM) |  |  |  |  |  |  | 
7 | COc1ccc(Cn2c(=O)ccn([C@@H]3OC([C@H](O)[C@H](NCCCNC(=O)[C@@H](CCCCNC(=O)OCc4ccccc4)NC(=O)OCc4ccccc4)C(=O)OC(C)(C)C)[C@@H](O[Si](C)(C)C(C)(C)C)[C@H]3O[Si](C)(C)C(C)(C)C)c2=O)cc1 (stereo not given in full) | > 128 | > 128 | > 128 |  |  |  |  |  |  | 
8 | COc1ccc(Cn2c(=O)ccn([C@@H]3OC([C@H](O)[C@H](NCCCNC(=O)[C@H](N)CC(=O)OCc4ccccc4)C(=O)OC(C)(C)C)[C@@H](O[Si](C)(C)C(C)(C)C)[C@H]3O[Si](C)(C)C(C)(C)C)c2=O)cc1 (stereo not given in full) | 16 (≈ 16.3 µM) | 128 (≈ 130 µM) | 4 (≈ 4.06 µM) | inactive | Inhibit | inactive | Inhibit | inactive |  | 
9 | COc1ccc(Cn2c(=O)ccn([C@@H]3OC([C@H](O)[C@H](NCCCNC(=O)[C@@H](CC(C)C)NC(=O)[C@H](CCCN=C(N)N)NC(=O)N[C@H](C(=O)O)C(C)C)C(=O)O)[C@@H](O)[C@H]3O)c2=O)cc1 (stereo not given in full) | > 128 | > 128 | > 128 | inactive |  | inactive |  | inactive | inactive | inactive
10 | COc1ccc(Cn2c(=O)ccn([C@@H]3OC([C@H](O)[C@H](NCCCNC(=O)[C@@H](CC(C)C)NC(=O)OCc4ccccc4)C(=O)O)[C@@H](O)[C@H]3O)c2=O)cc1 (stereo not given in full) | > 128 | > 128 | 128 (≈ 173 µM) |  |  |  |  |  |  | 
